Values after ≈ are worked out from the molar mass of the structure shown. Active and inactive are the calls of the source. The rule behind the calls is not given here.
Key:
[1] = test system: Staphylococcus aureus; experiment: Antibacterial activity against macrolide-lincosamide-streptogramin B-positive, beta-lactamase-positive, methicillin-resistant Staphylococcus aureus isolate 6; format: functional
Outline: (§1)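 MIC by broth dilution in Mueller-Hinton broth, inoculum 8 × 10^5 CFU/ml. Strains were typed for beta-lactamase with cefinase, for methicillin susceptibility by Etest, and for macrolide-lincosamide-streptogramin B by disc diffusion on MHA at 0.5 McFarland.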

[2] = test system: Staphylococcus aureus; experiment: Antibacterial activity against macrolide-lincosamide-streptogramin B-negative, beta-lactamase-positive, methicillin-susceptible Staphylococcus aureus ATCC 29213; format: functional
[3] = test system: Staphylococcus aureus; experiment: Antibacterial activity against macrolide-lincosamide-streptogramin B-negative, beta-lactamase-positive, methicillin-susceptible Staphylococcus aureus isolate 3; format: functional
[4] = test system: Staphylococcus aureus; experiment: Antibacterial activity against macrolide-lincosamide-streptogramin B-negative, beta-lactamase-positive, methicillin-susceptible Staphylococcus aureus isolate 4; format: functional
[5] = test system: Staphylococcus aureus; experiment: Antibacterial activity against macrolide-lincosamide-streptogramin B-negative, beta-lactamase-positive, methicillin-susceptible Staphylococcus aureus isolate 5; format: functional
[6] = test system: Staphylococcus aureus; experiment: Antibacterial activity against macrolide-lincosamide-streptogramin B-positive, beta-lactamase-positive, methicillin-resistant Staphylococcus aureus ATCC 43300; format: functional; outline: as §1
[7] = test system: Staphylococcus aureus; experiment: Antibacterial activity against macrolide-lincosamide-streptogramin B-negative, beta-lactamase-positive, methicillin-susceptible Staphylococcus aureus ATCC 29213 in presence of clavulanic acid; format: functional
Outline: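 Amoxicillin/clavulanic acid MIC against S. aureus measured alone and together with sublethal D2S concentrations.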

[8] = Cytotoxicity against human neutrophil assessed as effect on cell viability up to 20 uM after 12 hrs by microscopy; format: cell-based
Outline: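 Freshly isolated human blood neutrophils incubated with D2S up to 20 µM for 12 h. Viability scored by manual trypan blue exclusion.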

[9] = test system: Pseudomonas aeruginosa; experiment: Bactericidal activity against kanamycin-resistant Pseudomonas aeruginosa PAO1 up to 50 uM after 1 hr by time-kill assay

SMILES | MIC [1] | MIC [2] | MIC [3] | MIC [4] | MIC [5] | MIC [6] | MIC [7] | Activity [8] | Activity [9]
NCC[C@H](O)C(=O)N[C@@H]1C[C@H](N)[C@@H](O[C@H]2O[C@H](CN)[C@@H](O)[C@H](O)[C@H]2O)[C@H](O)[C@H]1O[C@H]1O[C@H](CO)[C@@H](O)[C@H](N)[C@H]1O [AMIKACIN] | 25 µg/mL (≈ 42.7 µM) | 1.6 µg/mL (≈ 2.73 µM) | 1.6 µg/mL (≈ 2.73 µM) | 3.2 µg/mL (≈ 5.46 µM) | 1.6 µg/mL (≈ 2.73 µM) | 25 µg/mL (≈ 42.7 µM) |  |  | 
CC1(C)S[C@@H]2[C@H](NC(=O)[C@H](N)c3ccc(O)cc3)C(=O)N2[C@H]1C(=O)O [AMOXICILLIN] | 12.5 µg/mL (≈ 34.2 µM) |  | 0.2 µg/mL (≈ 0.547 µM) | 1.6 µg/mL (≈ 4.38 µM) | 3.2 µg/mL (≈ 8.76 µM) | 12.5 µg/mL (≈ 34.2 µM) | 0.4 µg/mL |  | 
C[C@@H]1C[C@H]2[C@@H]3CCC4=CC(=O)C=C[C@]4(C)[C@@]3(F)[C@@H](O)C[C@]2(C)[C@@]1(O)C(=O)CO [DEXAMETHASONE] |  |  |  |  |  |  |  | Non-toxic | inactive
CC[C@H]1OC(=O)[C@H](C)[C@@H](O[C@H]2C[C@@](C)(OC)[C@@H](O)[C@H](C)O2)[C@H](C)[C@@H](O[C@@H]2O[C@H](C)C[C@H](N(C)C)[C@H]2O)[C@](C)(O)C[C@@H](C)C(=O)[C@H](C)[C@@H](O)[C@]1(C)O [ERYTHROMYCIN] | 400 µg/mL (≈ 545 µM) | 0.4 µg/mL (≈ 0.545 µM) | 0.2 µg/mL (≈ 0.273 µM) | 0.4 µg/mL (≈ 0.545 µM) | 0.2 µg/mL (≈ 0.273 µM) | 400 µg/mL (≈ 545 µM) |  |  | 
CN(C)[C@@H]1C(O)=C(C(N)=O)C(=O)[C@@]2(O)C(O)=C3C(=O)c4c(O)cccc4[C@@](C)(O)[C@H]3C[C@@H]12 [TETRACYCLINE] | 20 µg/mL (≈ 45 µM) | 1.25 µg/mL (≈ 2.81 µM) | 1.25 µg/mL (≈ 2.81 µM) | 1.25 µg/mL (≈ 2.81 µM) | 40 µg/mL (≈ 90 µM) | 0.625 µg/mL (≈ 1.41 µM) |  |  | 

— ChEMBL document CHEMBL1275585, “Combined antibacterial and anti-inflammatory activity of a cationic disubstituted dexamethasone-spermine conjugate” (Antimicrob Agents Chemother, 2010)
